Measurements reported in ChEMBL document CHEMBL3286193, “Discovery of a series of 2,5-diaminopyrimidine covalent irreversible inhibitors of Bruton's tyrosine kinase with in vivo antitumor activity” (J Med Chem, 2014).
pIC50: −log10 of the molar value. ≈ marks a conversion by molar mass, not a printed value. Calls of active or inactive are those of the source. The rule behind the calls is not given here.

Key:
[1] = target: T1, Tyrosine-protein kinase BTK (Homo sapiens, UniProt Q06187); experiment: Inhibition of Btk (unknown origin) after 1 hr by HTRF assay
T1 sequence (Q06187 whole entry): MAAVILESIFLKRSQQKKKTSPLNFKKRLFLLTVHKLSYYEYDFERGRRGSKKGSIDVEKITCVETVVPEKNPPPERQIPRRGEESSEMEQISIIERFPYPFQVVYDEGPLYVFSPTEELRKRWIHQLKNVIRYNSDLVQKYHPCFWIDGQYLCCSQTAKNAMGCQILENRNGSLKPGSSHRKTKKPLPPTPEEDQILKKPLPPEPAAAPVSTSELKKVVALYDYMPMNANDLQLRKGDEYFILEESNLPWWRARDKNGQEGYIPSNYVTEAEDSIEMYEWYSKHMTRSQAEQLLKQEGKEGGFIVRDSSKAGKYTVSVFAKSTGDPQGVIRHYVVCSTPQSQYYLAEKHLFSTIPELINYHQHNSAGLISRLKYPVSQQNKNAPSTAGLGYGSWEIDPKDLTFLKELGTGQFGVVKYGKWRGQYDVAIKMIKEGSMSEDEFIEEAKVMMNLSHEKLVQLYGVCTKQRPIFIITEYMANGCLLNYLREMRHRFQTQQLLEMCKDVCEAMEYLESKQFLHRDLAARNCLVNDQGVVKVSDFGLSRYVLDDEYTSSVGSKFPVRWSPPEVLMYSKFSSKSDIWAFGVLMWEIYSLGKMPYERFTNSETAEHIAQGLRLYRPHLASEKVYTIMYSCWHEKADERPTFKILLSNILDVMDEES
Method in brief: (§1)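 Recombinant kinases tested by HTRF KinEase protocol. Enzyme preincubated with inhibitor for a fixed 10 min. IC50 values are means of duplicates.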

[2] = target: T1, Tyrosine-protein kinase BTK; experiment: Inhibition of Btk in human Ramos cells assessed as inhibition of PLC-gamma2 phosphorylation at Tyr1217 after 1 hr by Western blot analysis; assay type: cell-based
[3] = Cytotoxicity against human SU-DHL6 cells assessed as growth inhibition after 72 hrs by CellTiter-Glo luminescent cell viability assay; assay type: functional, SU-DHL-6
Method in brief: (§2)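 Lymphoma cells seeded at 5000 cells/well, incubated 24 h, then exposed to compounds for 72 h. Viability read by CellTiter-Glo luminescence. GI50 from dose−response curves, mean of two or three independent experiments in triplicate.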

[4] = Half life in ICR mouse at 1 mg/kg, iv by LC-MS analysis; assay type: ADME, organism-based; design: dose 1 mg/kg, route intravenous; conditions: in vivo
Method in brief: (§3)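 ICR mice (n = 3) given a single intravenous injection at 1 mg/kg. Blood sampled at various time points and analyzed by LC−MS to derive t1/2, CL and Vss.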

[5] = target: Receptor tyrosine-protein kinase erbB-2 (Homo sapiens, UniProt P04626); experiment: Inhibition of HER2 (unknown origin) after 1 hr by HTRF assay; method in brief: as §1
[6] = target: T2, Epidermal growth factor receptor (Homo sapiens, UniProt P00533); experiment: Inhibition of EGFR (unknown origin) after 1 hr by HTRF assay
T2 sequence (P00533 whole entry): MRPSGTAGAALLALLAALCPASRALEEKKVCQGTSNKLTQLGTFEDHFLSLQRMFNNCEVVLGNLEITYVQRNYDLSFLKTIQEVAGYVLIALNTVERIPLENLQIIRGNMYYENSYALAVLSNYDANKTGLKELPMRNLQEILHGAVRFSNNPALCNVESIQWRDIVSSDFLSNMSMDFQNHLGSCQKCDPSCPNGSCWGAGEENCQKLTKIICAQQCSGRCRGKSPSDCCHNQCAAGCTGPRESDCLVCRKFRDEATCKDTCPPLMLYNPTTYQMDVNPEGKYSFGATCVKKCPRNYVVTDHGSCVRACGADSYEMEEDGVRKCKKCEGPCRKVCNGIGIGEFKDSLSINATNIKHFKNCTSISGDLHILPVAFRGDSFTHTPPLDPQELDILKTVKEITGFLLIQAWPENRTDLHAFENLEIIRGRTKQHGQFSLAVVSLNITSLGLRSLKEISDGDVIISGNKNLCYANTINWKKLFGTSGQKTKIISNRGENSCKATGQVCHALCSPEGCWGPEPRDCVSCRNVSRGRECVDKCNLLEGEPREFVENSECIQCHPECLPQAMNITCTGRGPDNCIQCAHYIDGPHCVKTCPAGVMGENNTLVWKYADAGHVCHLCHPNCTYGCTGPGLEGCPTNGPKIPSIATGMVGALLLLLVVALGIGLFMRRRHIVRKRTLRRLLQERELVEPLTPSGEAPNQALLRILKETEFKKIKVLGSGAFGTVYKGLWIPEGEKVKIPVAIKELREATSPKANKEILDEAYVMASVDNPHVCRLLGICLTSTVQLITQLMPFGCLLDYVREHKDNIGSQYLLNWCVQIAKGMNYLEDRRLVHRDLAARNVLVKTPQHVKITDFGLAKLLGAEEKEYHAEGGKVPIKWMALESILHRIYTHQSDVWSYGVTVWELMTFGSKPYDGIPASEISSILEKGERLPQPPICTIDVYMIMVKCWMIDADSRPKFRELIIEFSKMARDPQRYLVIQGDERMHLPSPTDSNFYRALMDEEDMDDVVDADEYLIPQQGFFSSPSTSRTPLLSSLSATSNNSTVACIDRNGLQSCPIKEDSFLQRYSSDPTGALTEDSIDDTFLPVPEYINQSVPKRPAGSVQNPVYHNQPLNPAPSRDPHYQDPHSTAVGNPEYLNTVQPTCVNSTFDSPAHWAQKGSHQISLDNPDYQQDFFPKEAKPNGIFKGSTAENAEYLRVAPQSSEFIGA
Method in brief: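 Commercial recombinant kinase, assayed in the HTRF KinEase format following the kit protocol. Enzyme and inhibitor were preincubated for a fixed 10 min before the reaction.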

[7] = Half life in mouse liver microsomes by LC-MS/MS analysis; assay type: ADME
Method in brief: (§4)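 Liver microsomes incubated with compound and NADPH at 37 °C. Samples taken at several time points, centrifuged, and supernatants analyzed by LC−MS/MS. t1/2 and CL calculated by first-order kinetics. Testosterone, propranolol and clozapine served as positive controls.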

[8] = target: T1, Tyrosine-protein kinase BTK; experiment: Binding affinity to Btk kinase domain (387 to 659) (unknown origin) assessed as compound-protein covalent adduct formation at 1:3 protein to compound molar ratio at 4 degC after 1 hr by LC-MS analysis
Method in brief: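 Btk kinase domain (residues 387−659, MW 32136) incubated with 3 equiv of compound at 4 °C for 1 h. Mass spectrometry of the intact protein checked for mass peak shift consistent with 1-to-1 protein−compound adducts.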

[9] = target: Tyrosine-protein kinase JAK3 (Homo sapiens, UniProt P52333); experiment: Inhibition of Jak3 (unknown origin) after 1 hr by HTRF assay; method in brief: as §1
[10] = target: Cytoplasmic tyrosine-protein kinase BMX (Homo sapiens, UniProt P51813); experiment: Inhibition of Bmx (unknown origin) after 1 hr by HTRF assay; method in brief: as §1
[11] = target: Tyrosine-protein kinase ITK/TSK (Homo sapiens, UniProt Q08881); experiment: Inhibition of Itk (unknown origin) after 1 hr by HTRF assay; method in brief: as §1
Tyrosine-protein kinase ITK/TSK, sequence (Q08881 whole entry): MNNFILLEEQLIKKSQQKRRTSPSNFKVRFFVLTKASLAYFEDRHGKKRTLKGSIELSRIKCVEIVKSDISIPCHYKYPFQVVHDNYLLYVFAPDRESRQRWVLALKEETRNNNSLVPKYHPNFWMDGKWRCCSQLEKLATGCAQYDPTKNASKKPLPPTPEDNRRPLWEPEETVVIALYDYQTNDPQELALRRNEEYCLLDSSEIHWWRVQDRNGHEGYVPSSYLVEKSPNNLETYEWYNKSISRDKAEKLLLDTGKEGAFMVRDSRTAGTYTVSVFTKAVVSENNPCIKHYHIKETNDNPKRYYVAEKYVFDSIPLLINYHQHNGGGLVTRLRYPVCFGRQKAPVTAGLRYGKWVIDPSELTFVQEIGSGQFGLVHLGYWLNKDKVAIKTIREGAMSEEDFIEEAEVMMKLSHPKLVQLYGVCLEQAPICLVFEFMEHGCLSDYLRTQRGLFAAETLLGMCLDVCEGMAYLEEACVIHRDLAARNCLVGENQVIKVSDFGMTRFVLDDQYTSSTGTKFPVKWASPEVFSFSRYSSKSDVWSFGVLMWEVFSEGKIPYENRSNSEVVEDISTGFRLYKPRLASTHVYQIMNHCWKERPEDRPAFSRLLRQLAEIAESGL

[12] = Volume of distribution at steady state in ICR mouse at 1 mg/kg, iv by LC-MS analysis; assay type: ADME, organism-based; design: dose 1 mg/kg, route intravenous; conditions: in vivo, read-out: Vdss; method in brief: as §3
[13] = target: Tyrosine-protein kinase TXK (Homo sapiens, UniProt P42681); experiment: Inhibition of Rlk (unknown origin) after 1 hr by HTRF assay; method in brief: as §1
Tyrosine-protein kinase TXK, sequence (P42681 whole entry): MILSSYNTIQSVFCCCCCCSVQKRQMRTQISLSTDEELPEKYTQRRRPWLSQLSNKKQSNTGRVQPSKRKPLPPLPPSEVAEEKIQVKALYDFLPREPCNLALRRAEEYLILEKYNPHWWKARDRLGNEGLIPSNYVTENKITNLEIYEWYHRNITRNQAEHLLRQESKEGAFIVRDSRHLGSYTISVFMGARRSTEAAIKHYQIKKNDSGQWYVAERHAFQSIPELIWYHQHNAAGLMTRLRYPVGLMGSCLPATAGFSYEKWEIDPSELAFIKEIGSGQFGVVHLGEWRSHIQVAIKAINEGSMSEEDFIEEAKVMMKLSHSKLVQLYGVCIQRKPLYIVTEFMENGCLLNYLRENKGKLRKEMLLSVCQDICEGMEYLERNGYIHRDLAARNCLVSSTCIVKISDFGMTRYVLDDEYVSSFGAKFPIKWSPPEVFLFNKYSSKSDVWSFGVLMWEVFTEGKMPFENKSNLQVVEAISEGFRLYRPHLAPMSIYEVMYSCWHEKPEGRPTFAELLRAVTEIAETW

[14] = Stability of the compound in FaSSIF assessed as compound remaining at 1 uM measured at 24 hrs by LC-MS analysis; assay type: ADME; conditions: read-out: Stability
Method in brief: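 Compound solutions in FaSSIF shaken at 350 rpm at 37 °C. Samples taken at 2, 6, 10 and 24 h and quantified by LC−MS as % remaining.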

[15] = target: T1, Tyrosine-protein kinase BTK; experiment: Irreversible inhibition of Btk phosphorylation at Tyr551 in human Ramos cells at 1 uM incubated for 1 hr followed by compound washout with fresh media measured after 2 hrs by Western blot analysis; assay type: cell-based
Method in brief: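 Ramos cells (5 × 10⁵) seeded overnight, treated with compound 1 h, then washed out with fresh media for 2 h. Cells stimulated with goat anti-human IgM for 3−5 min, lysed by boiling in SDS buffer, and Btk Tyr551 phosphorylation assessed by Western blot.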

[16] = target: Receptor tyrosine-protein kinase erbB-4 (Homo sapiens, UniProt Q15303); experiment: Inhibition of HER4 (unknown origin) after 1 hr by HTRF assay; method in brief: as §1
Receptor tyrosine-protein kinase erbB-4, sequence (Q15303 whole entry): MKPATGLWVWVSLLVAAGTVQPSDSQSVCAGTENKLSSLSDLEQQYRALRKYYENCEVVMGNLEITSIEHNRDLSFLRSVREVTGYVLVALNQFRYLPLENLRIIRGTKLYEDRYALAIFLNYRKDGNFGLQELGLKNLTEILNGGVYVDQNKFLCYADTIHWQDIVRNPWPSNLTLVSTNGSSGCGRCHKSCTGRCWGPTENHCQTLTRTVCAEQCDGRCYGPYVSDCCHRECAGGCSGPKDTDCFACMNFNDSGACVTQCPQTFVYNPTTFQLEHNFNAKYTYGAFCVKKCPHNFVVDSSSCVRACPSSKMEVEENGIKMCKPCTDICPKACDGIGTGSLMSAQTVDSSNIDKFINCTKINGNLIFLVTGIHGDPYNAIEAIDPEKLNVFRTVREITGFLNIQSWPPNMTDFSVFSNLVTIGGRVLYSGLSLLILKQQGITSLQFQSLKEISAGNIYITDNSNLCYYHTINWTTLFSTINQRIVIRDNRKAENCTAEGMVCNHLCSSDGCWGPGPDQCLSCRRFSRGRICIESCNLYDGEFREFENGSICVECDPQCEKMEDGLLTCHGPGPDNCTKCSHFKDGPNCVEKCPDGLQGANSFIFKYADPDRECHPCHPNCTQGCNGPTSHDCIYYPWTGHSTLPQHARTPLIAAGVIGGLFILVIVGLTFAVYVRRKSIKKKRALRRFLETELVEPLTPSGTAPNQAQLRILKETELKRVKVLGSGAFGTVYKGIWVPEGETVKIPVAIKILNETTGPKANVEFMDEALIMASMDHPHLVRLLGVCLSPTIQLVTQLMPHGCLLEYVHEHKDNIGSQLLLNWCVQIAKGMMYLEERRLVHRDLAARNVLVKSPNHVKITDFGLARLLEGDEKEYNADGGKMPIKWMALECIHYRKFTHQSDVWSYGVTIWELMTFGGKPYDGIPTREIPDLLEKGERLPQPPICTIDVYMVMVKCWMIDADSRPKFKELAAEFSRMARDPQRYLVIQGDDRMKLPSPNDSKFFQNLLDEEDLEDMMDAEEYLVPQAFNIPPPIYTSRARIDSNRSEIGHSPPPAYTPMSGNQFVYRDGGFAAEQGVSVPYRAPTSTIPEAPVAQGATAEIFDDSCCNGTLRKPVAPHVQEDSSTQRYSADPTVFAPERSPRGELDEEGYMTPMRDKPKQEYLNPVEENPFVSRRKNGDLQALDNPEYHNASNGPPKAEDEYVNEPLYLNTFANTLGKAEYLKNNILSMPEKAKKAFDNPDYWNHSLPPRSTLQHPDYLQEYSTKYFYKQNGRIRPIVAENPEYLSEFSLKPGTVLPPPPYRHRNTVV

[17] = Solubility of the compound in FaSSIF; assay type: ADME
[18] = Cytotoxicity against human Pfeiffer cells assessed as growth inhibition after 72 hrs by CellTiter-Glo luminescent cell viability assay; assay type: functional; method in brief: as §2
[19] = tested on: Liver microsomes (Mus musculus); experiment: Clearance in mouse liver microsomes by LC-MS/MS analysis
[20] = Clearance in mouse liver microsomes by LC-MS/MS analysis; assay type: ADME; conditions: read-out: CLH; method in brief: as §4
WSU-NHL = experiment: Cytotoxicity against human WSU-NHL cells assessed as growth inhibition after 72 hrs by CellTiter-Glo luminescent cell viability assay; assay type: functional; method in brief: as §2
[21] = Clearance in ICR mouse at 1 mg/kg, iv by LC-MS analysis; assay type: ADME, organism-based; design: dose 1 mg/kg, route intravenous; conditions: in vivo; method in brief: as §3
[22] = target: T1, Tyrosine-protein kinase BTK; experiment: Inhibition of Btk phosphorylation at Tyr551 in human Ramos cells after 1 hr by Western blot analysis; assay type: cell-based
[23] = target: Tyrosine-protein kinase Blk (Homo sapiens, UniProt P51451); experiment: Inhibition of Blk (unknown origin) after 1 hr by HTRF assay; method in brief: as §1
Tyrosine-protein kinase Blk, sequence (P51451 whole entry): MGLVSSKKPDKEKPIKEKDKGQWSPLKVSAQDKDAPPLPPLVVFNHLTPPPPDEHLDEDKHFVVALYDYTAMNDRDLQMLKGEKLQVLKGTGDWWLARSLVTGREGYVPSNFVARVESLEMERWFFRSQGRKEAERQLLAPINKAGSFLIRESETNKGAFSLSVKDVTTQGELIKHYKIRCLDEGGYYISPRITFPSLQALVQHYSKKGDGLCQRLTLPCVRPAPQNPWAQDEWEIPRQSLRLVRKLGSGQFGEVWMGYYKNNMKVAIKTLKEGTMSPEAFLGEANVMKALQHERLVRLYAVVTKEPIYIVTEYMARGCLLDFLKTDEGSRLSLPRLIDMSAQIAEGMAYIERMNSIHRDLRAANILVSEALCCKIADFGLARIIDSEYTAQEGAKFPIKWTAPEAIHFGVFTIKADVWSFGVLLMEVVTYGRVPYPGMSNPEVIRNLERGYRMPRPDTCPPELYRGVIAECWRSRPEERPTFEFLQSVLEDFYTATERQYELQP

[24] = Cytotoxicity against human DOHH2 cells assessed as growth inhibition after 72 hrs by CellTiter-Glo luminescent cell viability assay; assay type: functional, DOHH-2; method in brief: as §2
[25] = target: Tyrosine-protein kinase Tec (Homo sapiens, UniProt P42680); experiment: Inhibition of Tec (unknown origin) after 1 hr by HTRF assay; method in brief: as §1
Mus musculus = experiment: Toxicity in CB17 SCID mouse xenografted with human DOHH2 cells assessed as body weight fluctuations at 10 mg/kg, iv qd administered for 14 days measured over 14 days of compound treatment; assay type: organism-based, DOHH-2; design: dose 10 mg/kg, route intravenous; conditions: in vivo, 336 h
Method in brief: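 Female CB17/SCID mice carried subcutaneous DoHH2 xenografts (5 × 10⁶ cells injected), randomised at ~167 mm³ mean tumour volume into four groups (n = 6/group). Compound was given intravenously via the tail vein once daily for 14 consecutive days. Body weights were tracked over time throughout the study.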

[26] = target: T2, Epidermal growth factor receptor; conditions: 5 nM
[27] = Plasma concentration in CB17 SCID mouse xenografted with human DOHH2 cells at 10 mg/kg, iv qd administered for 14 days measured at 2 hrs post last dose; assay type: ADME, organism-based, DOHH-2; design: dose 10 mg/kg, route intravenous
Method in brief: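 Female CB17/SCID mice were given 5 × 10⁶ DoHH2 cells subcutaneously. When tumours averaged ~167 mm³, mice were randomised into four groups (n = 6/group). Dosing was by tail-vein injection once daily for 14 consecutive days. Plasma compound levels were determined at 2 and 24 h after the final dose.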

Cc1ccc(NC(=O)/C=C/c2ccccc2)cc1C(=O)Nc1cnc(Nc2cccc(N)c2)nc1
pIC50 [1]: 7.62

C=CC(=O)NCC(=O)Nc1cccc(Nc2ncc(NC(=O)c3cc(NC(=O)c4cccc(C(F)(F)F)c4)ccc3C)cn2)c1
pIC50 [2]: 7.89
GI50 ([3]; Homo sapiens, SU-DHL-6, 72 h): 0.043 µM
half-life [4]: 36 min
pIC50 [5]: 8.15
pIC50 [6]: 8.15
half-life [7]: 35.4 min
Activity [8]: Active
pIC50 [9]: 5.20
pIC50 [10]: 9.15
pIC50 [11]: < 4.52
Vd [12]: 0.13 L/kg
pIC50 [13]: 8.85
remaining at 24 h, 1 µM [14]: 99%
inhibition [15]: Active
pIC50 [16]: 8.48
solubility [17]: 2.23 µM (≈ 1.38 µg/mL)
GI50 ([18]; Homo sapiens, Pfeiffer, 72 h): 0.008 µM
CLH [19]: 49.8 mL/min/kg
microsomal CLint [20]: 28.1 µL/min/mg
GI50 (WSU-NHL): 0.029 µM
pIC50 [1]: > 8.36
clearance [21]: 11.5 mL/min/kg
pIC50 [22]: 7.89
pIC50 [23]: 8.38
GI50 ([24]; Homo sapiens, DOHH-2, 72 h): 0.04 µM
pIC50 [25]: 8.20

Cc1ccc(NC(=O)c2ccc3ccccc3c2)cc1C(=O)Nc1cnc(Nc2cccc(N)c2)nc1
pIC50 [1]: 7.41

C=CC(=O)N1CCC[C@@H](n2nc(-c3ccc(Oc4ccccc4)cc3)c3c(N)ncnc32)C1 [IBRUTINIB]
GI50 [3]: 0.58 µM
Activity (Mus musculus): Non-toxic
inhibition [26]: Active
concentration at 2 h [27]: 479 ng/mL
GI50 [18]: 0.002 µM
GI50 [24]: 0.41 µM

Cc1ccc(NC(=O)c2cccc(C(F)(F)F)c2)cc1C(=O)Nc1cnc(Nc2ccccc2)nc1
pIC50 [1]: 6.88

Nc1cccc(Nc2ncc(NC(=O)c3cccc(C(=O)Nc4cccc(C(F)(F)F)c4)c3)cn2)c1
pIC50 [1]: 7.35

Cc1ccc(NC(=O)c2cccc(C(F)(F)F)c2)cc1C(=O)Nc1cnc(Nc2cccc(F)c2)nc1
pIC50 [1]: 7.28

Cc1ccc(NC(=O)c2cccc(F)c2)cc1C(=O)Nc1cnc(Nc2cccc(N)c2)nc1
pIC50 [1]: 6.78

C=CC(=O)Nc1cccc(Nc2ncc(NC(=O)c3cc(NC(=O)c4cccc(F)c4)ccc3C)cn2)c1
pIC50 [1]: 7.32

C=CS(=O)(=O)Nc1cccc(Nc2ncc(NC(=O)c3cc(NC(=O)c4cccc(C(F)(F)F)c4)ccc3C)cn2)c1
pIC50 [1]: 7.80

Cc1ccc(NC(=O)c2cccc(N(C)C)c2)cc1C(=O)Nc1cnc(Nc2cccc(N)c2)nc1
pIC50 [1]: 7.33

Cc1ccc(NC(=O)c2cccc(C(F)(F)F)c2)cc1C(=O)Nc1cnc(Nc2cccc(NC(=O)CCN(C)C)c2)nc1
pIC50 [1]: 7.85

Cc1ccc(NC(=O)c2cccc(C(F)(F)F)c2)cc1C(=O)Nc1cnc(Nc2ccc(N)cc2)nc1
pIC50 [1]: 8.10

Cc1ccc(NC(=O)C2CC2)cc1C(=O)Nc1cnc(Nc2cccc(N)c2)nc1
pIC50 [1]: 5.31

Cc1ccc(NC(=O)c2cccc(C(F)(F)F)c2)cc1C(=O)Nc1cnc(Nc2cccc(NC(=O)CCl)c2)nc1
pIC50 [1]: 7.82

CCNc1ncc(NC(=O)c2cc(NC(=O)c3cccc(C(F)(F)F)c3)ccc2C)cn1
pIC50 [1]: 5.96

CCC(=O)Nc1ccc(C)c(C(=O)Nc2cnc(Nc3cccc(N)c3)nc2)c1
pIC50 [1]: 5.07

Cc1ccc(NC(=O)c2cccc(C(F)(F)F)c2)cc1C(=O)Nc1cnc(N)nc1
pIC50 [1]: 5.47

C=CC(=O)Nc1cccc(Nc2ncc(NC(=O)c3cc(NC(=O)c4ccc5ccccc5c4)ccc3C)cn2)c1
pIC50 [1]: 7.66

C=CC(=O)Nc1cccc(Nc2ncc(NC(=O)c3cc(NC(=O)c4ccc(Cl)c(C(F)(F)F)c4)ccc3C)cn2)c1
pIC50 [1]: 7.96

Cc1ccc(NC(=O)c2cccc(C(F)(F)F)c2)cc1C(=O)Nc1cnc(Nc2cccc(N)c2)nc1
pIC50 [1]: 7.85

Cc1ccc(NC(=O)Nc2cccc(C(F)(F)F)c2)cc1C(=O)Nc1cnc(Nc2cccc(N)c2)nc1
pIC50 [1]: 7.20

C=CC(=O)N(C(=O)C=C)c1cccc(Nc2ncc(NC(=O)c3cc(NC(=O)c4cccc(C(F)(F)F)c4)ccc3C)cn2)c1
pIC50 [1]: 6.68

C/C=C/C(=O)Nc1cccc(Nc2ncc(NC(=O)c3cc(NC(=O)c4cccc(C(F)(F)F)c4)ccc3C)cn2)c1
pIC50 [1]: 7.44

Cc1ccc(NC(=O)c2cc(Cl)cc(C(F)(F)F)c2)cc1C(=O)Nc1cnc(Nc2cccc(N)c2)nc1
pIC50 [1]: 7.74

Nc1cccc(Nc2ncc(NC(=O)c3cccc(NC(=O)c4cccc(C(F)(F)F)c4)c3)cn2)c1
pIC50 [1]: 6.63

CCC(=O)Nc1cccc(Nc2ncc(NC(=O)c3cc(NC(=O)c4cccc(C(F)(F)F)c4)ccc3C)cn2)c1
inhibition [15]: inactive
pIC50 [1]: 7.82

Cc1ccc(NC(=O)c2cccc(C(F)(F)F)c2)cc1C(=O)Nc1cnc(Nc2cccc(NC(=O)Cn3sc4ccccc4c3=O)c2)nc1
pIC50 [1]: 7.74

Nc1cccc(Nc2ncc(NC(=O)c3cc(NC(=O)c4cccc(C(F)(F)F)c4)ccc3F)cn2)c1
pIC50 [1]: 7.33

Nc1cccc(Nc2ncc(NC(=O)c3cc(NC(=O)c4cccc(C(F)(F)F)c4)ccc3Cl)cn2)c1
pIC50 [1]: 7.96

Cc1ccc(NC(=O)c2cccc(C(F)(F)F)c2)cc1C(=O)Nc1cnc(Nc2cccc(NC(=O)/C=C/CN(C)C)c2)nc1
pIC50 [1]: 7.82

Cc1ccc(NC(=O)c2cccc(Cl)c2)cc1C(=O)Nc1cnc(Nc2cccc(N)c2)nc1
pIC50 [1]: 7.70

Cc1ccc(NC(=O)c2cccc(C(F)(F)F)c2)cc1C(=O)Nc1cnc(NC2CC2)nc1
pIC50 [1]: 5.67

Cc1ccc(NC(=O)c2ccc(C(F)(F)F)cc2)cc1C(=O)Nc1cnc(Nc2cccc(N)c2)nc1
pIC50 [1]: 7.60

Cc1ccc(NC(=O)c2cccc(C(F)(F)F)c2)cc1C(=O)Nc1cnc(Nc2cccc(C(F)(F)F)c2)nc1
pIC50 [1]: 6.52

CCC(=O)N(C(=O)CC)c1cccc(Nc2ncc(NC(=O)c3cc(NC(=O)c4cccc(C(F)(F)F)c4)ccc3C)cn2)c1
pIC50 [1]: 5.85

COc1cccc(Nc2ncc(NC(=O)c3cc(NC(=O)c4cccc(C(F)(F)F)c4)ccc3C)cn2)c1
pIC50 [1]: 7.28

Cc1ccc(NC(=O)c2ccc(Cl)c(C(F)(F)F)c2)cc1C(=O)Nc1cnc(Nc2cccc(N)c2)nc1
pIC50 [1]: 8.05
